The values below come from ChEMBL document CHEMBL3425433, “Discovery of bicyclic pyrazoles as class III histone deacetylase SIRT1 and SIRT2 inhibitors” (Bioorg Med Chem Lett, 2015).

Calls of active or inactive are those of the source. A value given as a limit tells only on which side of the number the result lay.

The target in one data set is Histone deacetylase 1 (Homo sapiens, UniProt Q13547). Description: Inhibition of HDAC1 (unknown origin).
For data set [1], the target named is T1, NAD-dependent protein deacetylase sirtuin-1 (Homo sapiens, UniProt Q96EB6).
T1 sequence (Q96EB6 whole entry): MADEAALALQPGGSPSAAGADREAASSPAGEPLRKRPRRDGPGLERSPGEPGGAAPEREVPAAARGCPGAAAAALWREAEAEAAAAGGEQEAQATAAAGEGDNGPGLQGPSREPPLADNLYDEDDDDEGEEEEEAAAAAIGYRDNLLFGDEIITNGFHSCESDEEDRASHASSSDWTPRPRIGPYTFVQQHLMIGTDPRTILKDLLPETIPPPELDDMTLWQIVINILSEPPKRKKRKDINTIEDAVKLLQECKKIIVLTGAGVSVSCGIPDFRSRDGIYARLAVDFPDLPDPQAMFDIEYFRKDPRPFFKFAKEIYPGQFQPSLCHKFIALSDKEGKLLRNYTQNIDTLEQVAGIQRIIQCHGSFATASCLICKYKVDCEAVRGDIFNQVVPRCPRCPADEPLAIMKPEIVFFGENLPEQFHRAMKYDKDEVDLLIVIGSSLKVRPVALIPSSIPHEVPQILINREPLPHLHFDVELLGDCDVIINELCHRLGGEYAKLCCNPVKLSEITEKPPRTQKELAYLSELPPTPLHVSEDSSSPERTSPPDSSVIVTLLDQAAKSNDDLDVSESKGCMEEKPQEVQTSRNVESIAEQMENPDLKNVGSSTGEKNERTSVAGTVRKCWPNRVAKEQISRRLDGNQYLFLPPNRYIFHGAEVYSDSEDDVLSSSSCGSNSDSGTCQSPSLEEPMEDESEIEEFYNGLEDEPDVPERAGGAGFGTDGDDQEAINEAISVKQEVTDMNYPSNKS
Nature of the data set: Inhibition of His-tagged human recombinant SIRT1 expressed in Escherichia coli using Cbz-Lys(Ac)-AMC as substrate by fluorescence assay.

Data set [2] has as its target Histone deacetylase 5 (Homo sapiens) (UniProt Q9UQL6). Nature of the data set: Inhibition of HDAC5 (unknown origin) at 20 uM.
For data set [3], the target named is Histone deacetylase 4 (Homo sapiens) (UniProt P56524). Nature of the data set: Inhibition of HDAC4 (unknown origin) at 20 uM.
Chain of Histone deacetylase 4 (Homo sapiens) (P56524 whole entry): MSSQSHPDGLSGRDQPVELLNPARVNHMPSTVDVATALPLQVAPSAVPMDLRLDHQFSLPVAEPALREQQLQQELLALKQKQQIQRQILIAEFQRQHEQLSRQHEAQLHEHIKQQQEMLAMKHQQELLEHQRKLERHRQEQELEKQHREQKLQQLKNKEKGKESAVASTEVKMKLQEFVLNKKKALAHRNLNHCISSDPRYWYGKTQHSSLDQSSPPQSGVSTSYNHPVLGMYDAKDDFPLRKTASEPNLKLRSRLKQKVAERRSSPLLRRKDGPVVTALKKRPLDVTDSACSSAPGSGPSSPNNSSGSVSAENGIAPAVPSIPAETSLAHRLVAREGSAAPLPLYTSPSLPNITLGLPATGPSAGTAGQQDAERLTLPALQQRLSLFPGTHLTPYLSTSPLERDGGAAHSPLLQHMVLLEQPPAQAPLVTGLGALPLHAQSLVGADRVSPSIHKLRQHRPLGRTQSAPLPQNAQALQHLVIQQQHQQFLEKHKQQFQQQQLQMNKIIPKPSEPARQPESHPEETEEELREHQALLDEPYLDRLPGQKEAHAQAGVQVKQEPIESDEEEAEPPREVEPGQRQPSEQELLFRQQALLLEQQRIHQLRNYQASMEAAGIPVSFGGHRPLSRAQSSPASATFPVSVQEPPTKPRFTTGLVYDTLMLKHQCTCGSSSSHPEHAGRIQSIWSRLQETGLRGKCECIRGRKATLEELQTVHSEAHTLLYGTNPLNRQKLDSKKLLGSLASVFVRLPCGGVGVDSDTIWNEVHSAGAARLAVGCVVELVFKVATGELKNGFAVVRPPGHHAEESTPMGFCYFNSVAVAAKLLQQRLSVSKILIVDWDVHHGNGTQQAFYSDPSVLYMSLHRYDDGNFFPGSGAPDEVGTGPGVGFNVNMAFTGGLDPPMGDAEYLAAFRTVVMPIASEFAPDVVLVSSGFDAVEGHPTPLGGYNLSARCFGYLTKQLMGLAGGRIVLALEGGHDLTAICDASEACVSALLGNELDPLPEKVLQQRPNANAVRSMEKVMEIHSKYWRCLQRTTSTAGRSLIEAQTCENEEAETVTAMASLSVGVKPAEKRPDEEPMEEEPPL
For data set [4], the target named is T2, Histone deacetylase 7 (Homo sapiens) (UniProt Q8WUI4).
T2 sequence (whole entry): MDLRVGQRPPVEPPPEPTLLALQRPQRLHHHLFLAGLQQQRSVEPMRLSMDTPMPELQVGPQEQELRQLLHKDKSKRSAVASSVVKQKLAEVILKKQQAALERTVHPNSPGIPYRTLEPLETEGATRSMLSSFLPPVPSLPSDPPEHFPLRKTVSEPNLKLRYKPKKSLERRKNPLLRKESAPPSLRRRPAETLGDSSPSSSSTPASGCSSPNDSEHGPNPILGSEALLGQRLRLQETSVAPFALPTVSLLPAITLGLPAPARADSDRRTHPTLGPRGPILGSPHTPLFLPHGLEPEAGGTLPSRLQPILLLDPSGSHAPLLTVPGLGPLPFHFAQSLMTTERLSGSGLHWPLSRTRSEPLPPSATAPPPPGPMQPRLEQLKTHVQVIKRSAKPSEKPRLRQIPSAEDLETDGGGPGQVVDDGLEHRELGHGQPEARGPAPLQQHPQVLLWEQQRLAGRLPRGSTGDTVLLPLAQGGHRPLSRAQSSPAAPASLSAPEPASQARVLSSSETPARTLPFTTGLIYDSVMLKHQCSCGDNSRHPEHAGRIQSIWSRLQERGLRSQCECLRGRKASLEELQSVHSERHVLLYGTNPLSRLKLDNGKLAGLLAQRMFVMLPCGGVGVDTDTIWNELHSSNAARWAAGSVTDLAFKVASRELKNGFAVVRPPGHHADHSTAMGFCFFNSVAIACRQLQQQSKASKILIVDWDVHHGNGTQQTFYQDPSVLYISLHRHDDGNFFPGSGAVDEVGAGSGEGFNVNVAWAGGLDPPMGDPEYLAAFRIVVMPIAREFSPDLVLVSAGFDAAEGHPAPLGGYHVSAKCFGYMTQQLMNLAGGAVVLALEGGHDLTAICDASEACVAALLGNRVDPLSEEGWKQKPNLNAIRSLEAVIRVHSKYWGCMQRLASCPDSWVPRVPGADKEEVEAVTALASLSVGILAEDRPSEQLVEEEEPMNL
Description: Inhibition of HDAC7 (unknown origin) at 20 uM.

For data set [5], the target named is T3, NAD-dependent protein deacetylase sirtuin-2 (Homo sapiens, UniProt Q8IXJ6).
T3 sequence (Q8IXJ6 whole entry): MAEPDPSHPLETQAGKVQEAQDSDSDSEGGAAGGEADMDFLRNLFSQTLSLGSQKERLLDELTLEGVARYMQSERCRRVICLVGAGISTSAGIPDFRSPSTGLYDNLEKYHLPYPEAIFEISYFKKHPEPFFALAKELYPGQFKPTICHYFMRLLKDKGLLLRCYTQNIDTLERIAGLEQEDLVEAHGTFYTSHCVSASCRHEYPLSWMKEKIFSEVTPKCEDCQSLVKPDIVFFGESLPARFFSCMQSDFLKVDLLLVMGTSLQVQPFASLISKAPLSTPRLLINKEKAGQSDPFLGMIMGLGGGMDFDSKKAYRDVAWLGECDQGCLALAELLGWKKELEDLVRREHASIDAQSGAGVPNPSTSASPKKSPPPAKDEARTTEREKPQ
Description: Inhibition of His-tagged human recombinant SIRT2 expressed in Escherichia coli using Cbz-Lys(Ac)-AMC as substrate by fluorescence assay.

Data set [6] addresses T4, NAD-dependent protein deacetylase sirtuin-1 (Homo sapiens) (UniProt Q96EB6).
T4 sequence (whole entry): T1 sequence (Q96EB6 whole entry)
Nature of the data set: Inhibition of SIRT1-mediated endogenous p53 deacetylase activity in human Namalwa cells assessed as concentration required to […] to twice the basal level after 3 hrs by ELISA. It is filed as cell-based. Put shortly: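 Namalwa cells, 50,000/well, were exposed 3 h at 37 °C, 5% CO2, to 0.005–50 µM final (0.95% DMSO). Lysates were ELISA-captured on anti-p53 (DO-1), probed overnight with anti-acetyl-Lys382-p53, then HRP conjugate and Amplex Red (15 min; ex 550/em 610 nm). IC2xB is the concentration doubling basal (lowest) fluorescence. Means of three experiments.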
In general terms: ELISA stands for enzyme-linked immunosorbent assay.

A short description of data set [7]: Clearance in rat. The settings on record: in vivo. It is filed as ADME, organism-based.
The nature of data set [8]: Oral bioavailability in rat. The class given is ADME, organism-based. The settings on record: in vivo.
Another data set deals with Plasma. Nature of the data set: Metabolic stability in mouse plasma. The class given is ADME, cell-free.
Data set [9] in a line: Half life in rat. It is filed as ADME, organism-based. Particulars: in vivo.

Broadly, the IC50 is the midpoint of a concentration-inhibition curve. What is called clearance is a measure of how efficiently the substance is removed, as volume per time. The low end stands for inefficient removal, the high end for efficient removal. What is called bioavailability is the share of a dose that reaches the circulation, judged against a reference dose that is usually intravenous. A lower bioavailability goes with little systemic uptake. The half-life is the time needed for the level to fall by half in the phase considered. Higher therefore signals slow decline.

Chain of Histone deacetylase 1 (Q13547 whole entry): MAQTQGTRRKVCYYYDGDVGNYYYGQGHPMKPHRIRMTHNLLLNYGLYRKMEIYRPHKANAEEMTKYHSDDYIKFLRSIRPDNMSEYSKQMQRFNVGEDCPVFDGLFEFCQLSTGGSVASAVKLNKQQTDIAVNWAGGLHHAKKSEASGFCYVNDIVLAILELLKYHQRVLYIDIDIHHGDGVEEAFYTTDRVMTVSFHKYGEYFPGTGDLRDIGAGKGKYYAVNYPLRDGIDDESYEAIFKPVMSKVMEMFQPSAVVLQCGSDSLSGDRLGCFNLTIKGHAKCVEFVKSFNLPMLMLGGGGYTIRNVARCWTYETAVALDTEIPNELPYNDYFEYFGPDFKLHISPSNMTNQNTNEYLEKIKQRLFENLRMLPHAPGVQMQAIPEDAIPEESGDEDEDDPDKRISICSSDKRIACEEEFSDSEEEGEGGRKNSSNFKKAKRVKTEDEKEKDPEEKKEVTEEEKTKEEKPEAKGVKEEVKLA
Chain of Histone deacetylase 5 (Homo sapiens) (Q9UQL6 whole entry): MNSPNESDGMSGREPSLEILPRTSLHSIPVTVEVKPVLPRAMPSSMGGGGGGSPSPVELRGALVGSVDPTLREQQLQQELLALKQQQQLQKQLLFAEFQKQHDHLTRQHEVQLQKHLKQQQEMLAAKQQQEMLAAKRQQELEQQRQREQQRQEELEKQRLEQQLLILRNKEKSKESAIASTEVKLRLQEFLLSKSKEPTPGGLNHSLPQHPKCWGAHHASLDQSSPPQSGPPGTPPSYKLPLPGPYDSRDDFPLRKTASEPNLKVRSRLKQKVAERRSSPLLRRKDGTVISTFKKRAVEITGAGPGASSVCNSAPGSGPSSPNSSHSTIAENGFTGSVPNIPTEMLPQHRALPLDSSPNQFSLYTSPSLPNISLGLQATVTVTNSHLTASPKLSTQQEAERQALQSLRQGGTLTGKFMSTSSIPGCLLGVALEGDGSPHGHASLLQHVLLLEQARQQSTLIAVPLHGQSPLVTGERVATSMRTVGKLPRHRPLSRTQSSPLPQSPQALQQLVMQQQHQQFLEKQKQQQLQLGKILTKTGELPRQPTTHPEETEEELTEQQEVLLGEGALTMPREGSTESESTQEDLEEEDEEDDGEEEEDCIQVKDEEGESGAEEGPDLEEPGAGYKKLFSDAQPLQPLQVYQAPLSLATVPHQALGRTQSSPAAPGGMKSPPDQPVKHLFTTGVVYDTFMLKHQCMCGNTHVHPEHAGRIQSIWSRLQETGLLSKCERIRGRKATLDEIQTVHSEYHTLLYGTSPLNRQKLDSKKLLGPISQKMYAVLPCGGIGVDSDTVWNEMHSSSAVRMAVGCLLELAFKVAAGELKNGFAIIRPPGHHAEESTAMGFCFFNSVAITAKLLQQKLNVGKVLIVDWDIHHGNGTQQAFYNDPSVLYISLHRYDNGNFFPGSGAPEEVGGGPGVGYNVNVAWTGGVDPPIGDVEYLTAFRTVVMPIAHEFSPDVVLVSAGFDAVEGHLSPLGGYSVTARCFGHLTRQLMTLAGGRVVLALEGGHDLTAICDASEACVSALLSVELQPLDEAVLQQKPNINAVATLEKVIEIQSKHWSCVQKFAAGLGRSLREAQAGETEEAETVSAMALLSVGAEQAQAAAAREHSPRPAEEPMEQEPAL

For `NC(=O)C1CCCc2c(-c3ccc(Cl)c(Cl)c3)n[nH]c21` (racemic), the results for the IC50 (against Histone deacetylase 1; in data set [1]; in data set [5]) were more than 10 µM, 1.2 µM and 14.8 µM, respectively. Further, the inhibition entry in [2], in [3] and in [4] was “inactive” in each case. For the same molecule, the INH in data set [6] worked out at 1.2 µM.
For `CC1(C)Cc2c(-c3ccc(Cl)cc3)n[nH]c2C(C(N)=O)C1` (racemic), in data set [7], the clearance was 5 mL/min/kg. For the same molecule, at Histone deacetylase 1, the inhibition result is “inactive”. Moreover, the IC50 in data set [1] was determined as 0.8 µM; in data set [5] it was 1.7 µM. The molecule also returned a bioavailability in [8] of 23%. Moreover, the Stability result with Plasma is given as “Stable”. Also, the INH in data set [6] amounted to 1.2 µM. Besides, in data set [9], the half-life is 5.1 h.
